{"source": "paper PMC3575752", "about": "(Journal of nuclear medicine : official publication, Society …, 2009)", "key": {"purified PSMA": {"biological_target": "purified PSMA (Homo sapiens, UniProt Q04609)", "sequence (Q04609 whole entry)": "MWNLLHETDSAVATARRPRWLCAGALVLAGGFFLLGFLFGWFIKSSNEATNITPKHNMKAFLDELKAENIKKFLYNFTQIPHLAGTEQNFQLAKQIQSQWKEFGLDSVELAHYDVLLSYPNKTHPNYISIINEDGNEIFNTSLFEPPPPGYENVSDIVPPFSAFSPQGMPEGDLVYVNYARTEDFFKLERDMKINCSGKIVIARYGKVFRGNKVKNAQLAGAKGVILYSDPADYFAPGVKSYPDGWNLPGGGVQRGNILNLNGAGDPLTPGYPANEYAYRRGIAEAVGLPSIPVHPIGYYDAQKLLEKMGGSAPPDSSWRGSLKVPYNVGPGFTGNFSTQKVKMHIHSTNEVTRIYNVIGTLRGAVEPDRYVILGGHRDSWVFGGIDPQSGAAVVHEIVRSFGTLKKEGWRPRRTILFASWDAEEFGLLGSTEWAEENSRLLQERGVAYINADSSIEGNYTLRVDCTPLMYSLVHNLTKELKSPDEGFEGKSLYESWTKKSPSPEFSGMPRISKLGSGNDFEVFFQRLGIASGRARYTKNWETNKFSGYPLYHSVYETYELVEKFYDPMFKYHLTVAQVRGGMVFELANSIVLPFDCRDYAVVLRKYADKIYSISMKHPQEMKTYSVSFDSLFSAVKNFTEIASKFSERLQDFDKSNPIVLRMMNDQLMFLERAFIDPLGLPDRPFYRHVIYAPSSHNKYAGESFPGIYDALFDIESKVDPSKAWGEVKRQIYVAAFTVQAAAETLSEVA", "test": "HPLC-based PSMA inhibition IC50 assay", "assay_type": "biochemical", "conditions": "read-out: IC50, PSMA inhibition; PABGgG 1 μM, 15 min, 37°C, Tris pH 7.4", "how_it_was_run": "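Purified PSMA diluted in 50 mM Tris pH 7.4 with 1% Triton X-100 to give 15–20% uninhibited conversion. […] Shaken 15 min at 37°C, then quenched with 2% TFA in methanol and buffered with 0.1 M K2HPO4. After centrifugation, supernatant product measured by HPLC; IC50 calculated.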"}, "[1]": {"test_system": "PC-3 PSMA− tumor xenografts", "test": "Ex vivo biodistribution in mice bearing PC-3", "parameters": "species or system male NCr nude mice", "how_it_was_run": "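Male NCr nude mice with subcutaneous right-shoulder PC-3 xenografts (cells in serum-free medium; tumours 5–10 mm, 1–2 wk). 18F tracer, 3,700–7,400 kBq, by tail vein under isoflurane. Euthanised after 2 h imaging. Cardiac blood, major organs (including kidney) and tumour weighed and γ-counted. %ID/g from known-activity standards. n = 3; one-tailed t test, unequal variance.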"}, "[2]": {"test_system": "LNCaP PSMA+ tumor xenografts", "test": "microPET/CT imaging of LNCaP", "assay_type": "in vivo, male NCr nude mice", "conditions": "1 mg nonradioactive (2) 1 h before tracer, 120 min after injection", "how_it_was_run": "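LNCaP-xenograft male nude mice (tumours 5–10 mm) under isoflurane were pretreated with 1 mg unlabelled analogue in 200 μL Tris buffer. One hour later they received tail-vein 18F tracer (3,700–7,400 kBq). MicroPET/CT, 10-min acquisitions at 0, 1 and 2 h, list mode, 2D OSEM reconstruction.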"}, "[3]": {"test_system": "PC-3 PSMA− tumor xenografts", "test": "microPET/CT imaging of PC-3", "assay_type": "in vivo, male NCr nude mice", "conditions": "PC-3 PSMA− xenograft, 2 h post-injection", "how_it_was_run": "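PC-3-xenograft male NCr nude mice (tumours 5–10 mm, 1–2 wk after subcutaneous inoculation) anaesthetised with isoflurane. Tail-vein 18F tracer, 3,700–7,400 kBq (100–200 μCi). MicroPET/CT, 10-min scans at 0, 1 and 2 h. List-mode data, 2D OSEM reconstruction.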"}}, "data": [{"molecule": "O=C(O)CC[C@H](NP(=O)(O)OC[C@H](NC(=O)CC[C@H](NC(=O)c1ccc(F)cc1)C(=O)O)C(=O)O)C(=O)O", "note": "[compound 2, S-2-((2-(S-4-(4-Fluorobenzamido)-4-Carboxybutanamido)-S-2-Carboxyethoxy) Hydroxyphosphorylamino)-Pentanedioic Acid]", "values": [{"measurement": "IC50", "setting": "purified PSMA", "result": 680, "unit": "pM"}]}, {"molecule": "O=C(O)CC[C@H](NP(=O)(O)OC[C@H](NC(=O)CC[C@H](NC(=O)c1ccc([18F])cc1)C(=O)O)C(=O)O)C(=O)O", "note": "[compound 3, ^18F-S-2-((2-(S-4-(4-Fluorobenzamido)-4-Carboxybutanamido)-S-2-Carboxyethoxy) Hydroxyphosphoryl-Amino)-Pentanedioic Acid]", "values": [{"measurement": "tumor uptake in PSMA− control", "setting": "[1]; PC-3 tumor, 2 h post-injection", "result": "0.32 ± 0.14", "unit": "%ID/g"}, {"measurement": "kidney uptake", "setting": "[1]; PSMA− (PC-3) model, 2 h", "result": "2.83 ± 0.9", "unit": "%ID/g"}, {"measurement": "PET tumor uptake after blocking", "setting": "[2]", "result": "substantial decrease in tumor uptake"}, {"measurement": "PET tumor signal", "setting": "[3]", "result": "no detectable tumor signal"}]}]}
